Only some compounds are listed: those with a hit (about 1.9% of all), similar ones and a draw of the others.
bovine MsrA act: activators of bovine methionine sulfoxide reductase A | purified bovine MsrA, absorbance read-out | activation, % at 10.6 µM | actives 0.3% (n = 360,000); in the data active = activation above about 7.5%;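 note: 0% = vehicle and 100% = reference activator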
UCH37 inh: blocks the human deubiquitinase UCH37. Q9Y5K5. purified proteasome/UCH37, Ub-AMC cleavage fluorescence. inhibition, % (test concentration not listed). actives 0.33% (n = 330,000);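 active = mean inhibition over replicate wells above about 20%, limit read from the data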;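 note: 0% = compound-free wells with enzyme and 100% = wells lacking proteasome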
Target sequence (Q9Y5K5 whole entry, looked up): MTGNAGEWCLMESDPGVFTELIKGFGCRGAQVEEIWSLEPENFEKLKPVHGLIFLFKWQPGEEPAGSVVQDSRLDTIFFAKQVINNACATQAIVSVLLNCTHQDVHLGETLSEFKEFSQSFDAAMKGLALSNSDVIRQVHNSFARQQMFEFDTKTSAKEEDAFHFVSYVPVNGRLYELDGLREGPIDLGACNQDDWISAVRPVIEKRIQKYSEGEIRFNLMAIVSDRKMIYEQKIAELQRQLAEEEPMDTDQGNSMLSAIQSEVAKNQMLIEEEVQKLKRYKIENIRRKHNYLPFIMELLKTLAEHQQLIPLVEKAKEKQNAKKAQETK
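Material: human UCH37 enzyme supplied as purified proteasome complex. Measure: % inhibition of Ub-AMC cleavage fluorescence. Medium: pH 7.4 Tris-HCl (50 mM) with ovalbumin, ATP-MgCl2, DTT. Times: 30 min preincubation with enzyme, 25 min cleavage at room temperature. Detection: AMC fluorescence intensity at 355/460 nm.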
aDG glyco up: increases alpha dystroglycan glycosylation. Pro5-aDG cells, alpha-DG glycosylation AlphaScreen (IIH6); 0% Pro5, 100% B10-LARGE cell signal. activation, % at 10 µM. actives 0.22% (n = 360,000);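 active = activation of at least 8% versus controls, or a plate z-score of at least 8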;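 note: Pro5 are CHO cells carrying HIG-tagged alpha-DG that lacks glycosylation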
Vif imaging: HIV Vif inhibition | HEK293T cells, Vif self-association by quenched fluorescence, imaging, 24 h | inhibition, % at 7.49 µM | actives 0.35% (n = 340,000) | AID 602346; in the data active = inhibition above about 50%, passing the limit was not always enough
N-glyco inh: N-linked glycosylation inhibition | AID 588692 | actives 0.23% (n = 360,000) | reporter increase, % at 12.5 µM | D54 ERlucT glycosylation luciferase reporter, 24 h; percent of 100 nM tunicamycin response;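 active = mean luciferase reporter signal, scaled so untreated is 0 and the glycosylation-blocking control 100, at or above a set limit in every replicate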;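 note: luciferase carries N-glycosylation sites so blocking glycosylation raises the light; 0% = median of neutral control wells and 100% = median of 100 nM tunicamycin wells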
MsrA inh: inhibits bovine methionine sulfoxide reductase A | purified bovine MsrA, absorbance read-out | inhibition, % at 15.5 µM | actives 0.75% (n = 360,000) | AID 651718; in the data active = inhibition above about 4.5%;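 note: 0% = vehicle wells with enzyme and 100% = reference inhibitor wells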
aDG conf: alpha-DG glycosylation activation, confirmation. shares compounds with aDG glyco up. Pro5-aDG cells, IIH6 AlphaLISA; scaled to LARGE-overexpressing B10 cells as 100%. activation, % at 10 µM (by protocol). actives 17% (n = 600). AID 651671;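 active = activation of at least 7% in one or more replicates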;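 note: cells exposed to compound for two days before detection; 0% = DMSO-treated Pro5 cells and 100% = DMSO-treated B10-LARGE cells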
The depositor's hits bear a star; i = inactive; nt = no result given.

SMILES	bovine MsrA act	UCH37 inh	aDG glyco up	Vif imaging	N-glyco inh	MsrA inh	aDG conf
Cc1cc2ccccc2n1CCNC(=O)C1CC1	-2.5	2.0	7.8*	-6.7	-0.2	1.8	-0.1
O=C(N/N=C/c1ccc([N+](=O)[O-])o1)c1ccccc1-n1cccc1	-7.8	nt	3.3*	-15.8	10.7	2.1	2.5
COc1ccc(NC(C)C(=O)N/N=C/c2ccc([N+](=O)[O-])s2)cc1 (configuration not stated)	1.2	nt	9.7*	-3.1	1.9	2.3	3.4
Cn1c(Br)nc2c1c(=O)n(Cc1ccccc1)c(=O)n2C	-1.9	2.4	2.4*	8.8	-1.3	-0.9	0.7
Nc1ccc(-c2nc3cc(N)ccc3o2)cc1	-7.6	-260.3	-0.1	3.5	-10.4	4.1	nt
Cc1ccc(N(CC(=O)NC(C)c2ccccc2)S(=O)(=O)c2c(C)n[nH]c2C)cc1 (configuration not stated)	-10.8	0.3	5.6*	11.7	4.7	1.6	0.2
COc1ccc2sc(/C=C/c3ccccc3O)[n+](C)c2c1	-4.3	14.1	11.4*	1.6	0.2	2.4	0.9
O=C(NN=Cc1ccc(N2CCOCC2)cc1)c1ccccc1NS(=O)(=O)c1cccs1	nt	-47.1	nt	nt	nt	nt	nt
Cc1ccc(C=NNC(=O)C2COc3ccccc3O2)s1 (configuration not stated)	nt	2.6	nt	nt	nt	nt	nt
COCCNC(=O)/C(C#N)=C\c1ccc(CNS(=O)(=O)c2ccc(C)cc2)o1	-3.3	15.7	0.1	10.2	1.6	4.1	nt
Cc1ccccc1Nc1nc(N)nc(COC(=O)c2ccco2)n1	0.6	2.4	3.8*	0.5	1.1	-0.3	1.2
CCOC(=O)C1CCN(Cc2cc(C(C)C)c(O)c(C(C)C)c2)CC1	-5.8	2.1	6.4*	4.5	-1.6	-0.5	1.1
C=CCn1c(COc2ccc(Cl)cc2)nnc1SCC(=O)NN=Cc1ccccc1	nt	0.0	nt	nt	nt	nt	nt
CCOC(=O)N1CCN(S(=O)(=O)c2ccc(C(=O)Nc3sc4c(c3C(N)=O)CCN(CC)C4)cc2)CC1	-2.7	0.5	86.4*	9.5	-10.4	0.7	0.3
Cc1cccc2cc(CN(CCCN(C)C)C(=S)NCCc3ccccc3)c(=O)[nH]c12	-1.2	0.2	4.7*	-1.7	-2.1	-0.1	0.6
Cn1c(Cl)c(C=NOC(=O)C2CC2)c2ccccc21	nt	0.5	nt	nt	nt	nt	nt
COc1ccc(C=NNC(=O)c2cccc(NC(=O)c3ccccc3Cl)c2)cc1	nt	2.2	nt	nt	nt	nt	nt
COc1cccc(C=Nn2c(C)nnc2C)c1OC	nt	-6.9	nt	nt	nt	nt	nt
C[C@H]1CN([C@@H](C)CO)C(=O)Cc2cc(NC(=O)CCC(F)(F)F)ccc2O[C@H]1CN(C)Cc1ccc(-c2ccccc2)cc1	-2.3	0.9	5.7*	-6.5	-2.4	-0.2	0.4
CC(CNC(=O)c1cc(COc2ccc3ncccc3c2)on1)c1ccccc1 (configuration not stated)	-4.5	-1.1	4.7*	nt	nt	-0.6	2.3
CCOc1cccc(-c2c(C(=O)NN=C(C)c3cccs3)nnn2-c2nonc2N)c1	nt	3.6	nt	nt	nt	nt	nt
Cc1cccc(C)c1OCc1cc(C(=O)N2CCC(c3ccncc3)CC2)no1	-2.8	3.8	6.2*	-22.4	-7.5	1.0	0.7
CN1CCc2c(sc(NC(=O)c3ccc(S(=O)(=O)N4CCOCC4)cc3)c2C(N)=O)C1	-1.4	13.2	0.9	i	0.8	nt	nt
Cc1csc(NC(=O)CSc2nsc(SCC(=O)Nc3nc(C)cs3)c2C#N)n1	1.2	2.2	0.0	-0.1	-9.9	0.4	nt
Nc1nc(Cl)cc(N2CCC(c3cc(-c4ccc(Cl)cc4Cl)n[nH]3)CC2)n1	-1.9	-1.0	11.1*	-5.4	2.3	0.5	1.4
SMILES	bovine MsrA act	UCH37 inh	aDG glyco up	Vif imaging	N-glyco inh	MsrA inh	aDG conf
Nc1nc(COC(=O)c2ccco2)nc(Nc2ccccc2)n1	-1.1	nt	0.0	-12.8	0.6	0.0	nt
CCC1CCCCN1CCCNC(=O)c1cn(CC)c2ccc(S(=O)(=O)N3CCc4ccccc4C3)cc2c1=O (configuration not stated)	-5.2	7.0	9.1*	7.9	-1.3	0.6	0.3
CC(=O)c1c(COC(=O)c2ccc(C)cc2)nc2ccccc2[n+]1[O-]	-8.5	5.8	2.8*	-2.4	0.4	0.1	-0.9
CCN1CCc2c(sc(NC(=O)c3ccc(S(=O)(=O)N4CCCC4)cc3)c2C(=O)NC)C1	-4.9	4.5	46.6*	-7.8	-11.7	0.8	0.0
O=C(c1cc(COc2ccc3ncccc3c2)on1)N1CCC[C@H]1CO	-0.8	-1.5	5.5*	nt	nt	-0.3	0.4
O=C1Nc2ccccc2C1=NN=Cc1ccc(-c2ccc([N+](=O)[O-])cc2)o1	nt	10.1	nt	nt	nt	nt	nt
Cc1nc2ccccc2cc1C(=O)NN=Cc1cccs1	nt	8.1	nt	nt	nt	nt	nt
CCOC(=O)c1ccc(NC(=S)N2CCN(C)CC2)cc1	-2.7	2.5	6.9*	-5.4	-2.4	1.7	-0.8
COc1cc(NC(=S)N2CCN(S(=O)(=O)c3ccc(F)cc3)CC2)cc(OC)c1	-1.8	0.7	13.7*	11.3	-1.2	-0.4	1.4
Cc1ccc(N2C3=C(C(=O)CC(C)(C)C3)C(c3cn(C)nc3C)C3=C2CC(C)(C)CC3=O)cc1	-2.7	-51.4	0.0	4.2	-1.8	0.6	nt
COc1ccc(S(=O)(=O)N2CCN(C(=O)c3ccc4ccccc4n3)CC2)cc1	5.3	-0.8	0.1	-3.1	3.1	1.1	nt
Cn1c(=NN=Cc2ccc(Cl)c([N+](=O)[O-])c2)sc2ccccc21	nt	8.4	nt	nt	nt	nt	nt
Cc1cccc2nc(-c3cccc(NC(=O)c4ccc(Cl)cc4)c3)cn12	-9.7	-2.0	6.5*	10.2	3.1	0.8	0.5
O=C1SCCN1N=Cc1ccc([N+](=O)[O-])o1	2.1	10.7	7.2*	-1.6	7.0	1.8	3.5*
CCOc1cc(/C=N/NC(=O)COc2ccccc2C)ccc1OC(=O)c1cccs1	-8.6	nt	0.2	-1.4	0.8	0.2	nt
CC(=O)Nc1ccc(S(=O)(=O)N(C)CC(=O)NN=Cc2cccc(O)c2)cc1	nt	0.8	nt	nt	nt	nt	nt
CCOC(=O)C1CCN(c2c(N3CCN(c4ccccc4OC)CC3)c(=O)c2=O)CC1	-0.6	11.1	0.0	nt	-0.2	1.3	nt
FC(F)Oc1ccc(NC(=S)NC23CC4CC(CC(C4)C2)C3)cc1	-2.3	4.0	2.0*	-2.5	-6.8	-0.3	0.3
O=C(CN1C(=O)c2ccccc2S1(=O)=O)NCCSCc1ccco1	-1.5	6.1	79.9*	5.4	-1.8	0.1	-0.4
CNc1nc(-c2c[nH]c3ccccc23)cs1	-1.2	1.0	10.9*	4.1	1.9	-0.1	7.9*
O=C(COc1ccc2c3c(c(=O)oc2c1)CCCC3)NCc1cccnc1	0.4	-6.8	7.0*	7.1	-0.4	0.0	0.4
